# Assay outcomes deposited in PubChem by Broad Institute.
# INS-1E ATP HTS: preserves ATP levels in cytokine-treated INS-1E cells | INS-1E cytokine-induced death, ATP luminescence, 48 h; normalised: neutral wells 0, positive control 100 | 20,000 tested, 0.1% active | protection from cytokine-induced ATP loss, % at 10 µM | AID 488910;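 active means mean replicate protection from cytokine-induced ATP loss at least 50% and at least 75% of replicates each reaching 50%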
#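 Test system: INS-1E rat cells | Quantity: 8000 cells per well | Medium: Phenol-red-free RPMI with 5% fetal bovine serum | Reagent: Cytokine cocktail of IFN-γ, TNF-α and IL-1β | Doses: One compound concentration, pin transfer | Timing: 48 h co-treatment, 10 min post-lysis read | Technique: Luminescent ATP assay (CellTiter-Glo)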
# A1 apoptosis 2: blocks A1, raising caspase activity. 24,000 tested, under 10 active. caspase activation, % (concentration not given with the values). MEF A1-2A-BIM cells, caspase-Glo luminescence, 3 h; percent of clofoctol response, DMSO zero. AID 2465; in the data active means caspase activation above about 5.9%
#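 Evaluation: Caspase-3/7 activity from luminescence increase | Assay system: A1-2A-BIM mouse embryonic fibroblasts | Quantity: 2500 MEF cells/well | Medium: RPMI-1640 plus 10% FBS | Detection: Caspase-Glo 3/7 luminescence, 1 h at room temperature | Dosing: 50 nL compound per well, pinned | Timing: Cells settled overnight, compound exposure 3 h at 37 °C, 5% CO2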
# T cruzi HTS: inhibitors of intracellular Trypanosoma cruzi. activity score (inhibition), % at 5.01 µM. intracellular Trypanosoma cruzi in host cells, plate reader. 22,000 tested, 4.9% active; in the data active means activity score above about 55%;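 further: parasites and compound incubated about four days before reading; 0% = median of neutral control wells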
# Starred values were filed as active, the others as inactive; nt = not tested or not shown. Many of the other results were omitted from the sample, so hits are more common in it than they were.
SMILES,INS-1E ATP HTS,A1 apoptosis 2,T cruzi HTS
C[C@H](CO)N1C[C@H](C)[C@H](CN(C)S(=O)(=O)c2cccs2)Oc2c(NC(=O)Nc3ccc(C(F)(F)F)cc3)cccc2C1=O,-102.4,-0.5,83.8*
C[C@@H]1CN([C@H](C)CO)C(=O)c2cccc(NC(=O)c3ccc(-c4nccs4)cc3)c2O[C@H]1CN(C)C(=O)NC1CCCCC1,4.2,0.9,0.8
Cc1ccc(S(=O)(=O)Nc2ccc3c(c2)C(=O)N([C@@H](C)CO)C[C@@H](C)[C@H](CN(C)S(=O)(=O)c2ccc(C)cc2)O3)cc1,3.3,nt,15.8
C[C@H]1CN([C@@H](C)CO)C(=O)c2cccc(NC(=O)c3nc4ccccc4s3)c2O[C@H]1CN(C)S(=O)(=O)c1ccc(F)cc1,-31.5,nt,73.9*
COc1ccc(CN(C)C[C@@H]2Oc3ccc(NS(=O)(=O)c4ccc(Cl)cc4)cc3CC(=O)N([C@@H](C)CO)C[C@H]2C)cc1,nt,-1.2,nt
CC(C)(C)OC(=O)NCCOCCOCCNc1ncnc2ccccc12,nt,-0.7,nt
COc1ccc([C@@H]2C=C(C(=O)O)O[C@H](OCc3ccc(CO)cc3)C2)cc1,nt,0.0,nt
C[C@H]1CN([C@@H](C)CO)C(=O)c2cccc(NC(=O)Nc3ccc4c(c3)OCO4)c2O[C@H]1CN(C)Cc1ccc(C(=O)Nc2ccccc2N)cc1,-12.9,nt,66.4*
COc1ccc(S(=O)(=O)Nc2ccc3c(c2)CC(=O)N([C@@H](C)CO)C[C@@H](C)[C@@H](CN(C)Cc2ccc(Cl)c(Cl)c2)O3)cc1,-39.4,nt,63.2*
COc1ccc(S(=O)(=O)N(C)C[C@@H]2Oc3c(NS(=O)(=O)c4ccc(C)cc4)cccc3C(=O)N([C@H](C)CO)C[C@@H]2C)cc1,nt,1.1,nt
C[C@@H]1CN([C@@H](C)CO)C(=O)Cc2cc(NC(=O)Nc3ccc(C(F)(F)F)cc3)ccc2O[C@H]1CN(C)Cc1ccc(Cl)c(Cl)c1,nt,-1.0,nt
C=C(C)[C@@H]1CC=C(/C=N/NC(=O)c2ccccn2)CC1,-22.4,nt,-11.5
C[C@H]1CN([C@@H](C)CO)C(=O)c2cccc(NC(=O)c3ccncc3)c2O[C@H]1CN(C)Cc1ccc(Oc2ccccc2)cc1,-15.9,-0.7,82.3*
O=C(O)CCCCCCC(=O)N/N=C/c1cc(F)ccc1O,-3.9,-0.7,-6.8
C[C@H](CO)N1C[C@H](C)[C@H](CN(C)S(C)(=O)=O)Oc2ncc(-c3cc4ccccc4o3)cc2C1=O,nt,nt,14.4
C[C@H]1CN([C@@H](C)CO)C(=O)Cc2cc(NS(=O)(=O)c3cccs3)ccc2O[C@@H]1CN(C)S(=O)(=O)c1ccccc1,-5.3,-0.7,-19.0
O=C(N/N=C/c1ccc2ccccc2c1O)c1ccccn1,-107.0,-4.1,61.1*
COc1ccc(CN(C)C[C@H]2Oc3ccc(NC(=O)Nc4ccc(C(F)(F)F)cc4)cc3CC(=O)N([C@H](C)CO)C[C@H]2C)cc1,-13.6,0.5,74.3*
C[C@@H]1CN([C@@H](C)CO)C(=O)c2cc(NS(=O)(=O)c3cccs3)ccc2O[C@H]1CN(C)Cc1ccc(C(=O)Nc2ccccc2N)cc1,-5.0,1.5,13.9
C[C@H]1CN([C@@H](C)CO)C(=O)Cc2cc(N(C)C)ccc2O[C@H]1CN(C)Cc1ccc(C(=O)Nc2ccccc2N)cc1,31.5,nt,61.9*
Cc1ccc(S(=O)(=O)Nc2ccc3c(c2)CC(=O)N([C@@H](C)CO)C[C@@H](C)[C@@H](CN(C)S(=O)(=O)c2ccc(Cl)cc2)O3)cc1,1.1,0.3,62.4*
O=C(O)CCCCCCC(=O)N/N=C/c1cccc(Br)c1,14.3,1.4,-4.9
C[C@@H]1CN([C@H](C)CO)C(=O)c2cccc(NC(=O)c3ccc(-c4nccs4)cc3)c2O[C@@H]1CN(C)Cc1ccc2c(c1)OCO2,-5.0,0.4,15.4
Cc1nc(S(=O)(=O)N[C@H]2CCN(Cc3cccc(OCCO)c3)C2)cn1C,nt,1.2,nt
C[C@H](CO)N1C[C@H](C)[C@@H](CN(C)Cc2ccncc2)Oc2c(NC(=O)c3nc4ccccc4s3)cccc2C1=O,-12.5,-2.9,26.6
SMILES,INS-1E ATP HTS,A1 apoptosis 2,T cruzi HTS
C[C@@H]1CN([C@H](C)CO)C(=O)c2cc(NC(=O)Nc3ccc(C(F)(F)F)cc3)ccc2O[C@@H](C)CCCCO[C@H]1CN(C)Cc1ccc2c(c1)OCO2,nt,0.9,nt
C[C@@H]1CN([C@@H](C)CO)C(=O)c2cccc(NC(=O)c3nc4ccccc4s3)c2O[C@H]1CN(C)S(=O)(=O)c1ccc(Cl)cc1,-30.2,nt,32.0
Cc1noc(C)c1S(=O)(=O)Nc1ccc2c(c1)C(=O)N([C@H](C)CO)C[C@H](C)[C@@H](CN(C)S(=O)(=O)c1ccccc1)OCCCC[C@@H](C)O2,11.2,nt,nt
COc1ccc(S(=O)(=O)Nc2cccc3c2O[C@@H](CN(C)CC2CC2)[C@H](C)CN([C@@H](C)CO)C3=O)cc1,8.0,0.8,-1.4
C[C@H]1CN([C@@H](C)CO)C(=O)c2cccc(NC(=O)C3CC3)c2O[C@@H]1CN(C)Cc1ccc(Oc2ccccc2)cc1,-26.8,nt,67.8*
O=C(CCCCC(=O)N/N=C/c1ccc2ccccc2c1)NO,73.2*,-0.1,17.6
COc1ccc(S(=O)(=O)Nc2ccc3c(c2)C(=O)N([C@@H](C)CO)C[C@@H](C)[C@@H](CN(C)Cc2ccc(Cl)c(Cl)c2)O3)cc1,-25.4,1.1,11.8
C#Cc1ccc(OC)c(OC)c1,nt,0.5,nt
C[C@H]1CN([C@@H](C)CO)C(=O)c2cccc(NC(=O)CCCCCC(=O)Nc3ccccc3N)c2O[C@@H]1CN(C)S(=O)(=O)c1ccc(Cl)cc1,1.8,0.1,34.9
C[C@H](CO)N1C[C@H](C)[C@H](CN(C)C(=O)Nc2ccc3c(c2)OCO3)Oc2c(NC(=O)Nc3ccc(C(F)(F)F)cc3)cccc2C1=O,-46.2,0.9,62.6*
C=C(C)[C@@H]1CC=C(/C=N/NC(=O)CCCCC(=O)NO)CC1,2.9,nt,26.7
C[C@H]1CN([C@@H](C)CO)C(=O)c2cccc(NC(=O)Nc3ccc(C(F)(F)F)cc3)c2O[C@@H]1CN(C)C(=O)Nc1cccc2ccccc12,-10.7,1.3,66.1*
C[C@@H]1CN([C@@H](C)CO)C(=O)Cc2cc(NC(=O)Nc3ccc4c(c3)OCO4)ccc2O[C@@H]1CN(C)Cc1ccc(C(F)(F)F)cc1,-7.9,nt,67.7*
C[C@H](CO)N1C[C@H](C)[C@H](CN(C)Cc2ccncc2)Oc2ncc(-c3ccc(F)cc3)cc2C1=O,nt,0.3,7.0
O=C(O)CCCCCCC(=O)N/N=C/c1ccc(-c2cccc(Cl)c2)o1,21.7,nt,3.8
C=CCN1CCc2cc(OC)c(OC)cc2C1C#Cc1ccccc1 (stereo unspecified),nt,0.0,nt
Cc1ccc(S(=O)(=O)Nc2ccc3c(c2)CC(=O)N([C@H](C)CO)C[C@@H](C)[C@@H](CN(C)Cc2ccc(C(=O)Nc4ccccc4N)cc2)O3)cc1,-5.9,-0.4,59.7*
C[C@@H]1CN([C@H](C)CO)C(=O)c2cc(NC(=O)Nc3ccc4c(c3)OCO4)ccc2O[C@@H]1CN(C)Cc1ccc(-c2ccccc2)cc1,-24.6,0.1,87.5*
Cc1ccc(S(=O)(=O)Nc2ccc3c(c2)C(=O)N([C@H](C)CO)C[C@@H](C)[C@@H](CN(C)Cc2ccc(Cl)c(Cl)c2)O3)cc1,-18.9,nt,36.3
Cc1ccc(S(=O)(=O)N(C)C[C@H]2Oc3c(NC(=O)Nc4cccc5ccccc45)cccc3C(=O)N([C@H](C)CO)C[C@H]2C)cc1,10.2,0.6,38.6
COc1ccc(CN(C)C[C@@H]2Oc3ccc(NS(=O)(=O)c4ccc(C)cc4)cc3CC(=O)N([C@@H](C)CO)C[C@H]2C)cc1,nt,-1.0,nt
